IDH1 R132H inh: inhibitors of IDH1 R132H reductase, primary screen, biochemical, plate reader, single point; diaphorase/resazurin fluorescence, 60 min; inhibition, % at 10 µM; 0.18% of 70,000 active; in the data active = inhibition above about 34%; inconclusive = no clear call, values can overlap the other calls; inactive = below about 11%;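 also: 0% = DMSO and 100% = no enzyme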
Target sequence (O75874 whole entry R132H): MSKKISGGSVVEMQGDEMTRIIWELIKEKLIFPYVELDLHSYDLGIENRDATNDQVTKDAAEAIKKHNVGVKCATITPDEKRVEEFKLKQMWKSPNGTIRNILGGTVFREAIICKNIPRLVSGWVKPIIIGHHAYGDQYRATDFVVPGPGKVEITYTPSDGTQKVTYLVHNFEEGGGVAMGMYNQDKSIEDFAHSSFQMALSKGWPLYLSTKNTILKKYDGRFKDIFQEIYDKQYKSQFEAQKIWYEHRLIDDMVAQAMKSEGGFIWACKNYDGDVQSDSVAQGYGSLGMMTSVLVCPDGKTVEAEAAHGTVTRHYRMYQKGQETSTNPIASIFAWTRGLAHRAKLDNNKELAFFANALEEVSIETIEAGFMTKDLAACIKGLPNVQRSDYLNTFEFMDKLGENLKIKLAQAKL
KDM4C inh: inhibitors of GASC-1 (KDM4C) histone demethylase, primary screen, biochemical, single concentration HTS; GST-KDM4C 2-372, H3K9me3 peptide, LANCE TR-FRET; inhibition, % at 12.5 µM; 0.15% of 96,000 active;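 active = mean replicate inhibition above about 25%, with at least 55% of replicates also reaching it, limit read from the data, passing the limit was not always enough; inconclusive = only one of those two conditions met; inactive = neither condition met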
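Compound: one test concentration per compound; Material: GST-GASC-1 enzyme fragment 2-372; Amount: GASC-1 enzyme at 10 nM final in reaction; Also added: H3K9me3 peptide substrate, Fe(II), 2-oxoglutarate; Technique: LANCE TR-FRET; Times: 30 min demethylation and 1 h detection at room temperature.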
Pf Dd2 inh: P. falciparum Dd2 growth inhibitors, primary screen, SYBR Green fluorescence, single dose replicates; 72 h; active compounds read low; activity change, % at 10 µM; 2.3% of 94,000 active; in the data active = activity change below about -80%; inconclusive = no clear call, values can overlap the other calls
T cruzi growth-1: T. cruzi intracellular proliferation inhibitors, primary screen, cell-based, beta-gal Tulahuen parasites, NIH3T3 host, luminescence; AID 624255, 2012; T. cruzi beta-gal in NIH3T3, GalScreen luminescence, 90 h; 5.9% of 77,000 active; inhibition, % at 8.34 µM;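 active = mean inhibition above about 93%, with at least 55% of replicates each passing it, limit read from the data, passing the limit was not always enough; inconclusive = only one of those two conditions holds; inactive = neither condition holds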
T cruzi growth-2: T. cruzi intracellular proliferation inhibitors, confirmation, cell-based, NIH3T3 host, beta-gal parasite, luminescence, cherry-pick. shares compounds with T cruzi growth-1. 72% of 5,600 active. inhibition, % at 8.35 µM. T. cruzi beta-gal in NIH3T3, GalScreen luminescence, 90 h;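 active = mean replicate inhibition above about 95% and at least 55% of replicates individually reaching it, limit read from the data; inconclusive = only one of the two criteria is met; inactive = neither criterion is met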
T cruzi growth-3: inhibitors of intracellular T. cruzi replication, confirmation, NIH3T3 host cells, beta-gal parasites, cherry-pick, set 2. inhibition, % at 2.09 µM. 21% of 5,600 active. T. cruzi beta-gal in NIH3T3, GalScreen luminescence, 90 h. shares compounds with T cruzi growth-1;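 active = mean inhibition above about 95%, with at least 55% of replicates also reaching it, limit read from the data; inconclusive = meets just one of the two conditions; inactive = meets neither condition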;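 also: plate controls were neutral control median for no effect and positive control median for full effect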
NIH3T3 tox: cytotoxicity in mouse NIH/3T3 fibroblasts, confirmation, cytotoxicity control for T. cruzi proliferation inhibitor project, cell-based, cherry-pick, single point; cytotoxicity (signal decrease), % at 8.35 µM; NIH/3T3 viability, CellTiter-Glo ATP luminescence, 90 h; shares compounds with T cruzi growth-1; 14% of 5,600 active;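 active = mean signal decrease across replicates above about 35% based on untreated-well scatter, with enough replicates individually passing, limit read from the data; inconclusive = no rule stated though some were filed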;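 also: 0% = median of neutral control wells and 100% = median of positive control wells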
NIH3T3 tox 2: NIH/3T3 fibroblast cytotoxicity, confirmation, cytotoxicity control, cell-based, cherry-pick, single point, set 2; NIH/3T3 viability, CellTiter-Glo ATP luminescence, 90 h; inhibition, % at 24.9 µM; 56% of 5,600 active; shares compounds with T cruzi growth-1;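 active = mean loss of cell viability signal at or above a set limit, and enough replicates individually reaching it; inconclusive = meets only the mean limit or only the replicate share; inactive = meets neither condition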;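 also: 0% = median of neutral control wells and 100% = median of positive control wells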
* = called active by the depositor; ? = inconclusive; / = no result given; + = active, no number. A selection: hits, their analogues and other compounds. The true share with any hit is near 5.8%.

SMILES	IDH1 R132H inh	KDM4C inh	Pf Dd2 inh	T cruzi growth-1	T cruzi growth-2	T cruzi growth-3	NIH3T3 tox	NIH3T3 tox 2
C[C@H]1CN([C@@H](C)CO)C(=O)CCCn2cc(nn2)CO[C@H]1CN(C)C(=O)Oc1cccc2ccccc12	0	0	-15	117*	52	13	11	24
CO/C1=C/C(C)=C/[C@@H](C)[C@@H](O)[C@@H](C)C/C(C)=C/C=C\[C@H](OC)[C@@H]([C@@H](C)[C@@H](O)[C@H](C)[C@@]2(O)C[C@@H](O)[C@H](C)[C@@H](C(C)C)O2)OC1=O	1	/	/	/	/	/	/	/
COc1ccc2c(c1OC)C(=O)O[C@@H]2[C@@H]1c2cc3c(cc2CCN1C)OCO3	2	/	/	/	/	/	/	/
O=C(Cc1ccncc1)N1CCCCN2[C@H](CO)[C@@H](c3ccc(-c4ccncc4)cc3)[C@H]2C1	/	0	17	116*	-13	-11	7	5
O=C(Cc1cccnc1)N1CCCCN2[C@H](CO)[C@H](c3ccc(C#CC4CCCC4)cc3)[C@@H]2C1	/	0	2	111*	89	44	34	78*
O=C(Cc1cccnc1)N1CCCCN2[C@@H](CO)[C@H](c3ccc(/C=C/c4ccccc4)cc3)[C@@H]2C1	/	0	8	105*	104*	73	?	104*
O=C(Cc1ccccn1)N1CCCCN2[C@H](C1)[C@@H](c1ccc(C#Cc3ccccc3)cc1)[C@@H]2CO	/	-1	-56	99*	105*	51	41*	104*
CCC(C)[C@H]1C(=O)O[C@H](C(C)C)C(=O)N(C)[C@@H](C(C)C)C(=O)O[C@H](C(C)C)C(=O)N(C)[C@@H](C(C)C)C(=O)O[C@H](C(C)C)C(=O)N1C (some centres undefined)	0	/	/	/	/	/	/	/
O=C(Cc1ccccc1)N1CCCCN2[C@H](CO)[C@@H](c3ccc(C#CC4(O)CCCC4)cc3)[C@@H]2C1	/	-1	-5	38	/	/	/	/
O=C(Cc1cccnc1)N1CCCCN2[C@H](CO)[C@H](c3ccc(C#CC4CC4)cc3)[C@@H]2C1	/	/	-17	87	/	/	/	/
COC(=O)[C@@H]1[C@@H](CO)[C@@H]2Cn3c(ccc(-c4ccccc4F)c3=O)[C@H]1N2CC1CCCC1	/	2	/	+	68	2	22	42*
N#Cc1cccc(-c2ccc([C@@H]3[C@H](CO)N4CCCCN(C(=O)Cc5ccncc5)C[C@@H]34)cc2)c1	/	0	-42	92	/	/	/	/
Cc1ccccc1-c1ccc([C@H]2[C@H]3CN(C(=O)Cc4ccccn4)CCCCN3[C@H]2CO)cc1	/	-1	-11	?	51	-1	-17	8
N#Cc1cc2c(nc1SCc1ccccc1Br)C1CCN2CC1	0	/	/	/	/	/	/	/
COc1cccc(-c2ccc([C@@H]3[C@H](CO)N4CCCCN(C(=O)Cc5ccncc5)C[C@@H]34)cc2)c1	/	-1	-44	?	83	18	9	35*
Cc1ccccc1-c1ccc([C@H]2[C@@H](CO)N3CCCCN(C(=O)Cc4ccccn4)C[C@@H]23)cc1	/	1	6	103*	97*	85	23	?
C=CCN1CCC23c4c5ccc(O)c4OC2C(=O)CCC3(O)C1C5 (centres undefined)	-3	/	/	/	/	/	/	/
COC(=O)[C@H]1[C@H](CO)[C@H]2Cn3c(ccc(-c4ccccc4)c3=O)[C@@H]1N2CC1CCCC1	/	-1	-8	/	/	/	/	/
CN(C(=O)Cc1ccccc1)C(CN1CCCC1)c1ccccc1 (centres undefined)	0	/	/	/	/	/	/	/
O=C(Cc1ccccn1)N1CCCCN2[C@H](CO)[C@@H](c3ccc(C#Cc4ccccc4)cc3)[C@@H]2C1	/	0	-70	30	/	/	/	/
COc1ccc(-c2ccc([C@@H]3[C@@H](CO)N4CCCCN(C(=O)Cc5ccncc5)C[C@H]34)cc2)cc1	/	1	-47	55	/	/	/	/
Cc1ccccc1-c1ccc([C@@H]2[C@H]3CN(C(=O)Cc4ccccn4)CCCCN3[C@H]2CO)cc1	/	-1	-2	99*	68	27	-6	9
COc1ccc(C#Cc2ccc([C@@H]3[C@@H](CO)N4CCCCN(C(=O)Cc5ccccc5)C[C@H]34)cc2)cc1	/	-3	-32	76	/	/	/	/
O=C(Cc1ccccc1)N1CCCCN2[C@H](CO)[C@@H](c3ccc(-c4ccccc4)cc3)[C@H]2C1	/	-1	0	100*	?	36	11	105*
COc1cccc(-c2ccc([C@H]3[C@H](CO)N4CCCCN(C(=O)Cc5ccncc5)C[C@@H]34)cc2)c1	/	0	-40	73	/	/	/	/
SMILES	IDH1 R132H inh	KDM4C inh	Pf Dd2 inh	T cruzi growth-1	T cruzi growth-2	T cruzi growth-3	NIH3T3 tox	NIH3T3 tox 2
O=C(Cc1ccccc1)N1CCCCN2[C@@H](CO)[C@@H](c3ccc(-c4ccccc4)cc3)[C@@H]2C1	/	-1	-19	?	104*	56	16	105*
O=C(Cc1ccccc1)N1CCCCN2[C@@H](CO)[C@@H](c3ccc(C#Cc4ccccc4)cc3)[C@@H]2C1	/	-2	-55	106*	100*	102*	120*	105*
O=C(Cc1ccccn1)N1CCCCN2[C@H](CO)[C@@H](c3ccc(C#Cc4ccccc4)cc3)[C@H]2C1	/	1	-34	106*	97*	41	41*	106*
COc1ccc(-c2ccc([C@H]3[C@H](CO)N4CCCCN(C(=O)Cc5ccccc5)C[C@@H]34)cc2)cc1	/	-1	-10	108*	107*	81	11	106*
C#CCN1C(C)=C(C(=O)CCO)C(c2cccc(-n3oo3)c2)C(C(=O)OC)=C1C (centres undefined)	0	/	/	/	/	/	/	/
O=C(Cc1ccncc1)N1CCCCN2[C@H](CO)[C@H](c3ccc(-c4ccncc4)cc3)[C@@H]2C1	/	1	-75	102*	50	-25	-2	-10
COc1ccc(C#Cc2ccc([C@@H]3[C@H]4CN(C(=O)Cc5ccccc5)CCCCN4[C@H]3CO)cc2)cc1	/	-1	-46	99*	93	103*	3	105*
COc1cccc(-c2ccc([C@@H]3[C@@H](CO)N4CCCCN(C(=O)Cc5ccncc5)C[C@@H]34)cc2)c1	/	0	-52	63	/	/	/	/

Screening data from PubChem.
